ChEMBL document CHEMBL2424587, “Antiproliferative activity of abietane diterpenoids against human tumor cells” (J Nat Prod, 2013)
pIC50: −log10 of the molar value. Active and inactive are the calls of the source. The calls are words filed in the database; no cut-off is given here.

The molecules below were run on MOLT-3 (assay: Cytotoxicity against human MOLT3 cells after 72 hrs by MTT assay). Settings: MOLT-3, 72 h.
Format: functional, cell-based
Procedure, shortened: (§1)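 MTT assay: 1 × 10^4 exponentially growing cells per well incubated 72 h over a range of compound concentrations; MTT 0.5 mg/mL for 4 h at 37 °C, then 10% SDS in 0.05 M HCl overnight at room temperature in the dark; absorbance at 570 nm. Leukemia and SK-MEL-1 lines grown in RPMI 1640, MCF-7 in DMEM, both with 10% heat-inactivated FBS. IC50 given as mean ± SEM of 3–5 independent experiments, each in triplicate.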

SMILES	pIC50
CC(=O)O[C@H]1C2=C(C(=O)C(OC(=O)c3ccccc3)=C(C(C)C)C2=O)[C@@]2(C)CCCC(C)(C)[C@@H]2[C@@H]1OC(=O)c1ccccc1	5.16

The molecules below were run on HL-60 (assay: Induction of apoptosis in human HL60 cells assessed as nuclear chromatin condensation after 6 hrs by Hoechst 33258 staining-based fluorescence microscopy). Settings: not given.
Format: functional, cell-based

SMILES	Activity
CC(=O)O[C@H]1C2=C(C(=O)C(OC(=O)c3ccccc3)=C(C(C)C)C2=O)[C@@]2(C)CCCC(C)(C)[C@@H]2[C@@H]1OC(=O)c1ccccc1	Active

Each molecule was assayed on HL-60 (assay: Induction of apoptosis in human HL60 cells assessed as procaspase-9 cleavage at 3 uM after 24 hrs by immunoblotting analysis). Settings: not given.
Format: functional, cell-based
Procedure, shortened: (§2)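 HL-60 cells treated 24 h with 3 μM; immunoblots of lysates probed with antibodies that recognize both pro-caspases and cleaved caspases, and for PARP.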

SMILES	Activity
CC(=O)O[C@H]1C2=C(C(=O)C(OC(=O)c3ccccc3)=C(C(C)C)C2=O)[C@@]2(C)CCCC(C)(C)[C@@H]2[C@@H]1OC(=O)c1ccccc1	Active

Each molecule was assayed on U-937 (assay: Cytotoxicity against human U937 cells after 72 hrs by MTT assay). Settings: U-937, 72 h.
Format: functional, cell-based
Procedure, shortened: as §1

SMILES	pIC50
CC(=O)O[C@H]1C2=C(C(=O)C(OC(=O)c3ccccc3)=C(C(C)C)C2=O)[C@@]2(C)CCCC(C)(C)[C@@H]2[C@@H]1OC(=O)c1ccccc1	5.74

The molecules below were run on HL-60 (assay: Cell cycle arrest in human HL60 cells assessed as accumulation at S phase at 3 uM after 24 hrs by […]propidium iodide staining-based flow cytometry (reference value: 32%)). Settings: not given.
Format: functional

SMILES	Activity
CC(=O)O[C@H]1C2=C(C(=O)C(OC(=O)c3ccccc3)=C(C(C)C)C2=O)[C@@]2(C)CCCC(C)(C)[C@@H]2[C@@H]1OC(=O)c1ccccc1	16%

The molecules below were run on HL-60 (assay: Induction of apoptosis in human HL60 cells assessed as externalization of phosphotidylserine at 3 uM after 24 hrs by AnnexinV-FITC/propidium iodide staining-based flow cytometry). Settings: not given.
Format: functional, cell-based
Procedure, shortened: (§3)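 HL-60 cells given 3 μM for 24 h, stained with annexin V-FITC and propidium iodide, and analysed by flow cytometry; annexin+/PI− cells scored as early apoptotic and double-positive cells as late; three separate experiments.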

SMILES	Activity
CC(=O)O[C@H]1C2=C(C(=O)C(OC(=O)c3ccccc3)=C(C(C)C)C2=O)[C@@]2(C)CCCC(C)(C)[C@@H]2[C@@H]1OC(=O)c1ccccc1	Active

These molecules were tested on HL-60 (assay: Induction of apoptosis in human HL60 cells assessed as release of Smac/DIABLO to cytosolic fraction by Western blotting analysis). Settings: not given.
Format: functional, cell-based

SMILES	Activity
CC(=O)O[C@H]1C2=C(C(=O)C(OC(=O)c3ccccc3)=C(C(C)C)C2=O)[C@@]2(C)CCCC(C)(C)[C@@H]2[C@@H]1OC(=O)c1ccccc1	Active

These molecules were tested on HL-60 (assay: Induction of apoptosis in human HL60 cells assessed as late apoptotic cells at 3 uM after 24 hrs by AnnexinV-FITC/propidium iodide staining-based flow cytometry (reference value: 3.1%)). Settings: not given.
Format: functional
Procedure, shortened: as §3

SMILES	Activity
CC(=O)O[C@H]1C2=C(C(=O)C(OC(=O)c3ccccc3)=C(C(C)C)C2=O)[C@@]2(C)CCCC(C)(C)[C@@H]2[C@@H]1OC(=O)c1ccccc1	20.7%

What follows are molecules tested on SK-MEL-1 (assay: Cytotoxicity against human SK-MEL-1 cells after 72 hrs by MTT assay). Settings: SK-MEL-1, 72 h.
Format: functional, cell-based
Procedure, shortened: as §1

SMILES	pIC50
CC(=O)O[C@H]1C2=C(C(=O)C(OC(=O)c3ccccc3)=C(C(C)C)C2=O)[C@@]2(C)CCCC(C)(C)[C@@H]2[C@@H]1OC(=O)c1ccccc1	5.51

The molecules below were run on MCF7 (assay: Cytotoxicity against human MCF7 cells after 72 hrs by MTT assay). Settings: MCF7, 72 h.
Format: functional, cell-based
Procedure, shortened: as §1

SMILES	pIC50
CC(=O)O[C@H]1C2=C(C(=O)C(OC(=O)c3ccccc3)=C(C(C)C)C2=O)[C@@]2(C)CCCC(C)(C)[C@@H]2[C@@H]1OC(=O)c1ccccc1	4.59

Each molecule was assayed on HL-60 (assay: Induction of apoptosis in human HL60 cells assessed as release of AIF to cytosolic fraction by Western blotting analysis). Settings: not given.
Format: functional, cell-based

SMILES	Activity
CC(=O)O[C@H]1C2=C(C(=O)C(OC(=O)c3ccccc3)=C(C(C)C)C2=O)[C@@]2(C)CCCC(C)(C)[C@@H]2[C@@H]1OC(=O)c1ccccc1	Active

These molecules were tested on U-937 (assay: Cytotoxicity against human U937 cells overexpressing Bcl-2 protein after 72 hrs by MTT assay). Settings: U-937, 72 h.
Format: functional, cell-based

SMILES	pIC50
CC(=O)O[C@H]1C2=C(C(=O)C(OC(=O)c3ccccc3)=C(C(C)C)C2=O)[C@@]2(C)CCCC(C)(C)[C@@H]2[C@@H]1OC(=O)c1ccccc1	6.22

These molecules were tested on HL-60 (assay: Induction of apoptosis in human HL60 cells assessed as release of cytochrome c to cytosolic fraction by Western blotting analysis). Settings: not given.
Format: functional, cell-based

SMILES	Activity
CC(=O)O[C@H]1C2=C(C(=O)C(OC(=O)c3ccccc3)=C(C(C)C)C2=O)[C@@]2(C)CCCC(C)(C)[C@@H]2[C@@H]1OC(=O)c1ccccc1	Active

The molecules below were run on HL-60 (assay: Induction of apoptosis in human HL60 cells assessed as procaspase-4 cleavage at 3 uM after 24 hrs by immunoblotting analysis). Settings: not given.
Format: functional, cell-based
Procedure, shortened: as §2

SMILES	Activity
CC(=O)O[C@H]1C2=C(C(=O)C(OC(=O)c3ccccc3)=C(C(C)C)C2=O)[C@@]2(C)CCCC(C)(C)[C@@H]2[C@@H]1OC(=O)c1ccccc1	Active

These molecules were tested on HL-60 (assay: Cytotoxicity against human HL60 cells overexpressing Bcl-XL protein after 72 hrs by MTT assay). Settings: HL-60, 72 h.
Format: functional, cell-based

SMILES	pIC50
CC(=O)O[C@H]1C2=C(C(=O)C(OC(=O)c3ccccc3)=C(C(C)C)C2=O)[C@@]2(C)CCCC(C)(C)[C@@H]2[C@@H]1OC(=O)c1ccccc1	5.96

Each molecule was assayed on HL-60 (assay: Induction of apoptosis in human HL60 cells assessed as reduction in mitochondrial membrane potential at 3 uM after 24 hrs by JC-1 staining-based flow cytometry). Settings: not given.
Format: functional, cell-based
Procedure, shortened: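 ΔΨm in HL-60 cells after 24 h at 3 μM assessed by JC-1 fluorescence on flow cytometry; two separate experiments, each in triplicate.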

SMILES	Activity
CC(=O)O[C@H]1C2=C(C(=O)C(OC(=O)c3ccccc3)=C(C(C)C)C2=O)[C@@]2(C)CCCC(C)(C)[C@@H]2[C@@H]1OC(=O)c1ccccc1	Active
